Bioassay records as filed in PubChem.
An excerpt weighted towards active compounds, which were near 2.8% of everything screened.
GRIN3A LBD mod – modulates the human NR3A ligand-binding domain; Tm shift relative to glycine control, % at 25 µM; NR3A LBD differential scanning fluorimetry, Tm shift; 0% = protein alone, 100% = glycine-bound protein; 340,000 compounds, 2.5% hits;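 active = melting temperature shift of at least 10% of the positive control shift, at one fixed dose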
T cell HTS – modulates CD8 T cell binding to vesicles. 2C CD8+ T cell-vesicle binding, flow cytometry; stronger effect = lower value. response (vesicle binding), % at 7 µM. 330,000 compounds, 0.068% hits;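 active = response, share of CD8 T cells binding vesicles, and their 90th percentile fluorescence all below set limits, cut at about 80% in these data, passing the limit was not always enough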;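 note: values below 100% mean blocked vesicle binding to the CD8+ T cells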
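Test system: purified 2C TCR transgenic mouse naive CD8+ T cells. Probe or stimulus: QL9-peptide-loaded Drosophila micro-vesicles bearing Ld, ICAM-1 and B7-1. Incubation: binding step 1.5 h, 37 °C, antibody labelling 20 min, ice. Measured by: flow cytometry of vesicle-bound cells.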
Rtt109 HAT inh – C. albicans Rtt109 histone acetyltransferase inhibition | purified Rtt109/Vps75, ThioGlo CoA-SH fluorescence, 4 h | inhibition, % at 34.9 µM | 330,000 compounds, 0.16% hits | AID 540336;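 active = inhibition of at least 50% in every replicate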
Target sequence (Q5AAJ8 whole entry, looked up): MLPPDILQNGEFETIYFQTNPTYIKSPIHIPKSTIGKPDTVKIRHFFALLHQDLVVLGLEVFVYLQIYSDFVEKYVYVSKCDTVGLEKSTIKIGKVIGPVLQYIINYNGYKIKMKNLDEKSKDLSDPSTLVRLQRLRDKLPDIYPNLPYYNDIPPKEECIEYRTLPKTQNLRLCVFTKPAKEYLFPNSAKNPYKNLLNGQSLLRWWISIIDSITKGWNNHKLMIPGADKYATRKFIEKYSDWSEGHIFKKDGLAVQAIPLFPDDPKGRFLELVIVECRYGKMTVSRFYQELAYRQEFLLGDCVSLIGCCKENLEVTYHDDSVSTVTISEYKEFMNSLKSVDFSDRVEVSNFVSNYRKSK
JMJD2C inh – blocks human GASC-1 demethylase activity; GST-JMJD2C(1-420) H3K9me3 demethylation, DELFIA europium; inhibition, % at 2.35 µM; Q9H3R0; 330,000 compounds, 0.069% hits;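 active = more than half of a compound's replicate wells show inhibition beyond 50%, single wells judged on their own value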;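 note: signal counts dimethyl H3K9 product captured on neutravidin plate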
Hits are given with their value; 0 = inactive; ? = inconclusive; - = not tested or not shown.

SMILES | GRIN3A LBD mod | T cell HTS | Rtt109 HAT inh | JMJD2C inh
CCOC(=O)C1=C(COC(=O)C(CC)c2ccccc2)NC(=O)NC1C (stereo unspecified) | 0 | 0 | 0 | 0
CN(C)c1ccc(C(=O)N2CCCC(CCC(=O)N3CCN(c4ccccn4)CC3)C2)cc1 (stereo unspecified) | 0 | 0 | 0 | 0
CCOC(=O)c1cn(CC)c2cc(Cl)c([N+](=O)[O-])cc2c1=O | 12 | 0 | 0 | 0
CCCCC(CC)Cn1c(N)c(C#N)c2nc3ccccc3nc21 (stereo unspecified) | 11 | 0 | - | 0
CC(NC(=O)c1cc(S(=O)(=O)N2CCCC2)cn1C)c1ccccc1 (stereo unspecified) | 0 | 0 | 0 | 0
Cc1ccc(NC(=O)COC(=O)CCc2ccccc2)cc1S(=O)(=O)N1CCOCC1 | 0 | 0 | 0 | 0
Cc1ccc(S(=O)(=O)N2CCC(C(=O)Nc3ccc(N4CCOCC4)cc3)CC2)cc1C | 0 | - | 0 | -
Cc1ccccc1C(=O)NCC(=O)OCC(=O)NC(C)C1CC2CCC1C2 (stereo unspecified) | 0 | 0 | 0 | 0
O=C(NCCc1ccc(Cl)cc1)Nc1ccc(F)cc1 | 0 | 0 | 0 | 0
COC(=O)c1cc(NS(=O)(=O)c2ccc(N3CCCCCC3)c([N+](=O)[O-])c2)cc(C(=O)OC)c1 | 0 | 0 | 0 | 0
Brc1ccc(Nc2nc(-c3cccnc3)cs2)cc1 | 21 | 0 | 0 | 0
Cc1cc(NC(=S)N(CCCN2CCOCC2)Cc2ccco2)ccc1Cl | 13.4 | 0 | 0 | 0
COc1ccccc1C1CC(c2cccs2)=Nc2ccccc2S1 (stereo unspecified) | 0 | 0 | ? | 0
Oc1ccc(NC(=S)Nc2ccc(O)cc2)cc1 | 0 | 0 | 0 | 0
O=C(Nc1ccc(NC(=S)NC(=O)c2ccccc2Cl)cc1)c1cccc(Cl)c1 | 18.3 | 0 | 0 | 0
Nc1cc(Cl)cc2c1-c1ccc(Cl)cc1C2 | 23 | - | 0 | -
COC(=O)c1ccc(NC(=S)Nc2ccc(O)cc2)cc1 | 20 | 0 | 0 | 0
COCCN1C(=O)C(=O)/C(=C(/O)c2cccc(OC)c2)C1c1ccc(C)o1 (stereo unspecified) | 0 | 74.8 | 0 | 0
N#CCSc1nc(-c2ccccc2)c2cc(Cl)ccc2n1 | 18 | 0 | 0 | 0
COC(=O)c1ccc(NC(=O)CN2CCOCC2)cc1 | 12.7 | 0 | 0 | 0
COCCC(=O)N1CCC(C(=O)Nc2ccc(Oc3ccccc3)nc2)CC1 | 0 | 0 | 0 | 0
CC(O)CC(=O)NOCc1ccccc1 (stereo unspecified) | 0 | - | 0 | -
Brc1ccc(-c2csc(Nc3nc(-c4ccc(Br)cc4)cs3)n2)cc1 | 32 | 0 | 0 | 0
Cc1cc(NC(=O)COC(=O)C2CC(=O)N(c3ccc(C)c(Cl)c3)C2)no1 (stereo unspecified) | 21 | 0 | 0 | 0
Cc1c(C#N)c(N)nc2c3c(sc12)NC(=O)CC3c1ccc(Cl)cc1 (stereo unspecified) | 14 | 0 | 0 | 0
SMILES | GRIN3A LBD mod | T cell HTS | Rtt109 HAT inh | JMJD2C inh
Cc1ccc(S(=O)(=O)N2CCN(C(=O)CNC(=O)c3ccc(Cl)cc3)CC2)cc1 | 0 | 37.4 | 0 | 0
COC(=O)[C@]1(C)N[C@H](CN(C)S(=O)(=O)c2ccc(C(C)(C)C)cc2)[C@@H]2C(=O)N(C)C(=O)[C@@H]21 | 0 | 0 | 0 | -
Cc1sc(NC(=O)c2cc(-c3ccc(Cl)cc3)nc3ccccc23)c(C(N)=O)c1C | 0 | 0 | 0 | 0
O=C(O)c1cccnc1 | 14 | 0 | 0 | 0
COc1cc(/C=C2/C(=O)ON=C2C)cc(Cl)c1O | 26 | 0 | 0 | 0
CC1CCCC(NS(=O)(=O)c2cccc3nsnc23)C1C (stereo unspecified) | 0 | 0 | 55 | 0
CC(C)N(CCNC(=O)c1nn(Cc2ccccc2)c(=O)c2ccccc12)C(C)C | - | 0.0 | 0 | 0
CCCc1nc(SCC(=O)Nc2nnc(SCC)s2)c2c(=O)n(C)c(=O)n(C)c2n1 | 0 | 0 | 0 | 0
O=C(CCCN1C(=O)S/C(=C\c2ccccc2)C1=O)NNC(=O)c1ccccc1O | 0 | 0 | 0 | 0
O=C(NC(=S)Nc1nc(-c2ccccc2)cs1)c1ccco1 | 16 | 0 | 0 | 0
NS(=O)(=O)c1cccc(Nc2nc3ccccc3nc2NS(=O)(=O)c2ccc(Cl)cc2)c1 | 28 | 0 | 0 | 0
Nc1c2c(nc3sc4c(c13)CCCC4)-c1ccccc1CC2 | 22 | 0 | 0 | 0
COc1ccc(NC(=S)NC23CC4CC(CC(C4)C2)C3)cc1OC | 0 | 0 | 0 | 0
O=c1cc(NS(=O)(=O)c2ccccc2)nc(SCc2ccc(Cl)cc2)[nH]1 | 20 | 0 | 0 | 0
O=[N+]([O-])c1ccccc1N/N=C/c1c[nH]c2ccccc12 | 16 | 0 | 0 | 0
CN(CC(=O)Nc1ccc(F)cc1)C(=O)COC(=O)/C=C/c1cccs1 | 0 | 0 | 0 | 0
O=C(O)C1(O)C[C@@H](O)C(O)[C@H](O)C1 (stereo partly specified) | 0 | - | 0 | -
COc1ccccc1C(=O)OCC(=O)NC12CC3CC(CC(C3)C1)C2 | 0 | - | 0 | -
Nc1nnc(CC(=O)N/N=C/c2cc([N+](=O)[O-])cc(Br)c2O)s1 | 18 | 0 | 0 | 0
CCc1ccc(N2CC(C(=O)Nc3ccc(S(=O)(=O)N4CCOCC4)cc3)CC2=O)cc1 (stereo unspecified) | 0 | 0 | 0 | 0
O=C(Nc1ccc(F)cc1)Nc1ccc2c(c1)OCO2 | 11 | 0 | 0 | 0
CCOC(=O)c1sc2ncn(/N=C/c3ccc(O)c(OC)c3)c(=O)c2c1C | 0 | 0 | 0 | 0
NS(=O)(=O)c1ccc(NC(=O)c2cc(-c3cc(Cl)ccc3O)n[nH]2)cc1 | 33.6 | 0 | 0 | 0
O=C(Cn1c2c(sc1=O)C1c3ccccc3OCC1CS2)Nc1ccc(Cl)cc1 (stereo unspecified) | 13 | 0 | 0 | 0
CC(C(=O)NC1C=CS(=O)(=O)C1)N1C(=O)/C(=C/c2ccc(Cl)cc2)SC1=S (stereo unspecified) | 0 | 0 | 138.8 | 0
SMILES | GRIN3A LBD mod | T cell HTS | Rtt109 HAT inh | JMJD2C inh
Cc1ccc(-c2csc(NC(=S)NC(=O)c3cccs3)n2)cc1 | 0 | 0 | 0 | 0
Cc1ccc(-c2nnc(-c3cccc4ccccc34)o2)cc1 | 0 | - | 0 | -
Cc1cc(C(=O)CSc2nc3ccccc3[nH]2)c(C)n1Cc1ccco1 | 13.1 | 0 | 0 | 0
CN(C)c1oc(-c2ccc(OCc3ccc(Cl)cc3)cc2)nc1C#N | 29 | 0 | 0 | 0
COc1cc(C2c3c([nH]c(=O)[nH]c3=O)Nc3ccc4ccccc4c32)cc(OC)c1OC (stereo unspecified) | 30 | 0 | 0 | 0
CC(CNC(=O)c1ccccc1Cl)c1ccccc1 (stereo unspecified) | 0 | 0 | 0 | 0
CC(=O)C1CCC2C3CCC4CC(=O)CCC4(C)C3C=CC12C (stereo unspecified) | 0 | - | 0 | -
CC(=O)Nc1ccc(Nc2nc3ccccc3nc2NS(=O)(=O)c2ccc(Cl)c([N+](=O)[O-])c2)cc1 | 24 | - | 0 | -
Cc1ccc(NC(=O)CNC(=O)c2ccc(OC(F)F)cc2)cc1S(=O)(=O)N1CCCCCC1 | 12 | - | 0 | -
CCOC(=O)c1nnc(-c2ccccc2)nc1Oc1ccc(Cl)cc1 | 10.8 | 0 | 0 | 0
CCCc1cc(C(=O)Nc2cc(C)ccc2O)no1 | 0 | 0 | 0 | 0
CCCc1c(C(=O)N/N=C/C(C)=C/c2ccco2)nnn1-c1nonc1N | 15.7 | 0 | 0 | 0
Cc1nn2cnnc2c(C)c1Cc1c(F)cccc1Cl | 0 | 0 | 0 | 0
